In ChEMBL document CHEMBL1133862, “Synthesis and binding affinities of 2 beta-(3-iodoallyloxycarbonyl)-3 beta-(4-substituted-aryl)tropane analogues as ligands for the dopamine transporter studies” (Bioorg Med Chem Lett, 2001):

Legend:
[1] = biological target: Sodium-dependent dopamine transporter (Rattus norvegicus, UniProt P23977); test: Inhibition of [3H]WIN-35428 binding to Dopamine transporter in rat striatal synaptic membranes; type: cell membranes, Membrane
[2] = biological target: Sodium-dependent dopamine transporter (Rattus norvegicus) (UniProt P23977); test: Ratio of binding affinity of E isomer to that ofZ isomer towards the dopamine transporter expressed as IC50(E)/IC50(Z)
Sequence of Sodium-dependent dopamine transporter (Rattus norvegicus) (P23977 whole entry): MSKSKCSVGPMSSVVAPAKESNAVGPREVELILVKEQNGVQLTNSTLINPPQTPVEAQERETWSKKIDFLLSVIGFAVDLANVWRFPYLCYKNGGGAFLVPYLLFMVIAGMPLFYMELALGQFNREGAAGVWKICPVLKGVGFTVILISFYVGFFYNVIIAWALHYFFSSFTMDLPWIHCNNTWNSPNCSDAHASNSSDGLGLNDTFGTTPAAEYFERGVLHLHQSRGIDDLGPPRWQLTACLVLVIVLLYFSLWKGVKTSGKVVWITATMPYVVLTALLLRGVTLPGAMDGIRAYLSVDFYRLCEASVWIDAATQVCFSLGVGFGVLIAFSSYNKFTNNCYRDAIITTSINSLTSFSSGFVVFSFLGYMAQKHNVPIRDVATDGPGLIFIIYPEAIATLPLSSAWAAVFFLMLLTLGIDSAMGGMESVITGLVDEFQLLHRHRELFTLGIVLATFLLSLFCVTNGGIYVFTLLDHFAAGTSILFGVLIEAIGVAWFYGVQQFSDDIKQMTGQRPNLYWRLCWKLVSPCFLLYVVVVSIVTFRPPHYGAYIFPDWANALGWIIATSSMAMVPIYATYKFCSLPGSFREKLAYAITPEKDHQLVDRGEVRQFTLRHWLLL
Summary of the method: (§1)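 Ratio of IC50 values for the E and Z isomers bearing the same para substituent on the 3β-phenyl ring. Both IC50s come from rat striatal membrane competition binding against 3 nM [3H]WIN 35,428, with 13 concentrations from 10^-12 to 10^-4 M and (−)-cocaine defining nonspecific binding.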

[3] = biological target: Sodium-dependent dopamine transporter (Rattus norvegicus) (UniProt P23977); test: Ratio of binding affinity of E isomer to that of Z isomer towards the dopamine transporter expressed as IC50(E)/IC50(Z); summary of the method: as §1

Sequence of Sodium-dependent dopamine transporter (P23977 whole entry): as above

Row | Compound | IC50 [1] [nM] | Ratio [2] | Ratio [3]
1 | CN1C2CCC1C(C(=O)OC/C=C/I)C(c1ccc(F)cc1)C2 (stereo not drawn) | 567 | – | –
2 | CN1C2CCC1C(C(=O)OC/C=C\I)C(c1ccc(Cl)cc1)C2 (stereo not drawn) | 24.9 | 1.87 | –
3 | CN1C2CCC1C(C(=O)OC/C=C/I)C(c1ccccc1)C2 (stereo not drawn) | 876 | – | –
4 | CN1C2CCC1C(C(=O)OC/C=C\I)C(c1ccc(F)cc1)C2 (stereo not drawn) | 356 | 1.59 | –
5 | COC(=O)C1C(c2ccc(Cl)cc2)CC2CCC1N2C/C=C/I (stereo not drawn) | 6.1 | – | –
6 | CN1C2CCC1C(C(=O)OC/C=C/I)C(c1ccc(Cl)cc1)C2 (stereo not drawn) | 46.6 | – | –
7 | Cc1ccc(C2CC3CCC(C2C(=O)OC/C=C/I)N3C)cc1 (stereo not drawn) | 190 | – | –
8 | CN1C2CCC1C(C(=O)OC/C=C\I)C(c1ccccc1)C2 (stereo not drawn) | 308 | – | 2.84
9 | Cc1ccc(C2CC3CCC(C2C(=O)OC/C=C\I)N3C)cc1 (stereo not drawn) | 39.2 | 4.84 | –
